Source: PubChem BioAssay
PME-1 primary: PME-1 inhibitors via competitive probe labeling, primary screen, biochemical, fluorescence polarization, FP-Rh probe, HTS; Protein phosphatase methylesterase 1 (Homo sapiens), Q9Y570; recombinant PME-1; inhibition, % at 5.9 µM; 320,000 tested, 0.53% active;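 active means inhibition above the campaign mean of all compounds plus 3 SD, cut at about 26% in these data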;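 further: competitive labeling of PME-1 active site by serine hydrolase directed probe; inhibitors block probe labeling so polarization falls and inhibition rises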
Target sequence (Q9Y570 whole entry, looked up): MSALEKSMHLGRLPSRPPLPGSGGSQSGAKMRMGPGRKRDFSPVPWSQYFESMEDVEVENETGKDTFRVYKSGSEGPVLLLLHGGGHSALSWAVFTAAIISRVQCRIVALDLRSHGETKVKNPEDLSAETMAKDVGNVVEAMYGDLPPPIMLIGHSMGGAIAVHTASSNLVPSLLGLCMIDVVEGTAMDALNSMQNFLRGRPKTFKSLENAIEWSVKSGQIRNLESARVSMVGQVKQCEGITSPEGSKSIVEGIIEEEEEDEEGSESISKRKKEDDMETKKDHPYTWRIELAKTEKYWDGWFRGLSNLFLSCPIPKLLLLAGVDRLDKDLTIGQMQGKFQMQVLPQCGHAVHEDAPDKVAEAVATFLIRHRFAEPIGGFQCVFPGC
PAD4 FP inh: human PAD4 inhibitors, primary screen, biochemical, fluorescence polarization, 1536-well format; Protein-arginine deiminase type-4 (Homo sapiens), Q9UM07; recombinant PAD4, RCA probe fluorescence polarization; inhibition, % at 6.36 µM; 330,000 tested, 0.41% active; AID 485272, 2010;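 active means percent inhibition above a cutoff equal to the mean of all tested compounds plus 3 SD, cut at about 15% in these data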
LYPLA2 counter: LYPLA2 inhibitors, primary screen, counter-screen for PME1 inhibitor project, biochemical, fluorescence polarization, FP-Rh probe ABPP; 320,000 tested, 0.38% active; AID 2177, 2009; inhibition, % at 5.9 µM; recombinant LYPLA2; Acyl-protein thioesterase 2 (Homo sapiens), O95372;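 active means inhibition above the screen-wide mean plus 3 SD, limit set per campaign, cut at about 26% in these data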
RBBP9 inhibitor: human RBBP9 inhibitors, primary screen, biochemical, fluorescence polarization, FP-Rh probe, HTS | 220,000 tested, 0.2% active | AID 1515, 2009 | Serine hydrolase RBBP9 (Homo sapiens), O75884 | recombinant RBBP9 | inhibition, % at 7.94 µM;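 active means inhibition above the campaign mean of all tested compounds plus 3 SD, cut at about 14% in these data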
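Measured by: FP readout at 525/598 nm; material: recombinant human RBBP9; also added: Serine-hydrolase probe FP-Rh, 375 nM pre-mixing; medium: Tris buffer pH 8.0, NaCl, Pluronic; replication: one well per compound; doses: one concentration, 7.94 µM nominal, 0.794% DMSO; timing: preincubation 30 min plus labeling 45 min at 25 °C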
LYPLA1 counter: LYPLA1 inhibitors, primary screen, counter-screen for PME1 inhibitor project, biochemical, fluorescence polarization, FP-Rh probe ABPP | inhibition, % at 5.9 µM | 320,000 tested, 0.16% active | recombinant LYPLA1;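 active means inhibition above the mean of all tested compounds plus 3 SD, set per campaign, cut at about 14% in these data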;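 further: inhibitors block serine hydrolase probe labeling of LYPLA1 so polarization falls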
Target sequence (O75608 whole entry, looked up): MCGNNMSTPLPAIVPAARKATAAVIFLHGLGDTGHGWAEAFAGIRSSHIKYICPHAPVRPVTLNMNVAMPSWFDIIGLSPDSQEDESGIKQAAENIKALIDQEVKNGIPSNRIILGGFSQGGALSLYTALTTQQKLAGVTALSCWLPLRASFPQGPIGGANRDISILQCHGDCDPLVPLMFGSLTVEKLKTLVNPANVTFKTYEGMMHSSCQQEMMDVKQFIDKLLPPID
Fam108B inh: mouse Fam108B serine hydrolase inhibitors, primary screen, counter-screen for RBBP9 inhibitor project, biochemical, fluorescence polarization. recombinant Fam108B, FP-Rh probe fluorescence polarization. inhibition, % at 9.51 µM. 300,000 tested, 0.33% active;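 active means inhibition above the screen mean inhibition plus 3 SD, computed separately per campaign, cut at about 18% in these data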;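 further: inhibitors lower polarization as less probe binds the enzyme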
PAD4 confirm: human PAD4 inhibitors, confirmation, biochemical, fluorescence polarization; shares compounds with PAD4 FP inh; recombinant PAD4, RCA probe fluorescence polarization; inhibition, % at 6.36 µM; 1,200 tested, 28% active; AID 488796, 2010;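 active means mean inhibition across replicates above the hit cutoff set by the earlier primary screen, cut at about 15% in these data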;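 further: inhibitors block active-site labeling by the probe so polarization falls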
Numbers stand for hits; n = inactive; x = not tested or not shown. A selection: hits, their analogues and other compounds. The true share with any hit is near 1.3%.

SMILES	PME-1 primary	PAD4 FP inh	LYPLA2 counter	RBBP9 inhibitor	LYPLA1 counter	Fam108B inh	PAD4 confirm
COc1ccc(N(C)S(=O)(=O)c2cccc(C(=O)OCC(=O)N3CC(C)CC(C)C3)c2)cc1 (stereo not drawn)	x	17.1	x	x	x	x	n
CC(C)(C)N(Cc1ccccc1)C(=O)CN1C(=O)c2ccccc2S1(=O)=O	x	n	x	x	x	x	x
O=C1CC(Sc2cccs2)C(=O)N1c1ccccc1 (stereo not drawn)	n	24.4	n	n	n	n	n
Cc1nc(SCC(=O)c2ccccc2)[nH]c(=O)c1Oc1ccc(Cl)cc1	n	20.7	n	n	n	n	n
COc1ccc(NC(=O)COC(=O)c2ccc(S(=O)(=O)N(C)c3ccccc3OC)cc2)c(OC)c1	x	x	x	n	x	x	x
CCCOc1ccc(Cc2c(Cl)nc(SC)nc2N(C)C)cc1	n	n	n	n	n	n	x
C(=N\n1cnnc1)/c1ccc2c(c1)OCCO2	n	17.9	n	n	n	n	n
COc1ccc(-n2c(C)cc(/C=N/Nc3nnc(C)n3N)c2C)cc1	n	36	n	n	n	n	n
COc1ccccc1NC(=O)C1CCN(S(=O)(=O)c2cccs2)CC1	n	18	n	x	n	x	n
CCN1C=C(C(=O)OC)C(c2cccc(OC)c2OC)C(C(=O)OC)=C1	n	n	n	n	n	n	x
Cc1nnc(N/N=C/c2ccccc2F)n1N	n	31	n	x	n	n	n
Cc1oc2cc(O)ccc2c(=O)c1-c1nncn1-c1ccccc1	n	18	n	n	n	n	16
O=C(O)c1cc(S(=O)(=O)Nc2ccc3oc(=O)sc3c2)ccc1O	n	37	n	n	n	n	19
Cc1cc(C)nc(SCC(=O)NC2=NN=C(c3ccc(Br)cc3)CS2)n1	n	37.6	n	n	n	n	21.0
COc1ccc(Oc2c(C)nc(SCC(=O)c3ccc(Cl)cc3)[nH]c2=O)cc1	n	n	n	n	n	n	x
CC(C)CNC(=O)/C=C/c1cccs1	n	n	n	n	n	n	x
COc1cccc2cc(C(=O)NC3CC(C)(C)NC(C)(C)C3)c(=O)oc12	n	78.9	n	n	n	n	n
CC1=NN(c2ccc(C)cc2C)C(=O)C1C(c1ccccc1O)C1C(=O)N(c2ccc(C)cc2C)N=C1C (stereo not drawn)	n	45.2	n	n	n	n	n
Cc1ccc(/C=C2/Sc3ccccc3N(CC(=O)NCCCOC(C)C)C2=O)cc1	n	n	n	n	n	n	x
CCOC(=O)C1=C(C)NC(C)=C(C(=O)OCC)C1C(=O)OCC(=O)N(C)Cc1ccccc1	x	n	x	x	x	x	x
CC(=O)O/N=C1\C(=O)N(Cc2ccc(C)cc2)c2ccccc21	x	x	x	n	x	x	x
CC(=O)Nc1ccc(OCCC[n+]2ccccc2)cc1	n	n	n	n	n	n	x
COC/C=C/C1=CC2=CC(=O)C(C)(OC(=O)c3cnc4ccccc4n3)C(=O)C2=CN1CC(C)C (stereo not drawn)	n	19	n	x	n	n	n
COC(=O)c1c(NC(=O)c2ccco2)sc(C(=O)N(C)C)c1C	n	19.0	n	n	n	n	15.8
CC(=O)c1cccc(NC(=O)c2ccccc2-c2ccccc2C(=O)O)c1	n	n	n	x	n	n	x
SMILES	PME-1 primary	PAD4 FP inh	LYPLA2 counter	RBBP9 inhibitor	LYPLA1 counter	Fam108B inh	PAD4 confirm
CCN1C=C(Cc2ccc(OC)cc2)C2=C(C1)C(c1ccc(OC)cc1)C(C#N)=C(N)O2 (stereo not drawn)	n	41.7	n	n	n	n	n
Nc1ccc(OC(=O)Nc2ccc(O)cc2)cc1	n	73	n	n	n	n	n
O=C(Nc1ccc(N2CCN(c3ccc(O)cc3)CC2)cc1)Oc1ccccc1	n	n	n	n	n	n	x
O=C1CSC(c2ccccc2O)N1Cc1ccccc1 (stereo not drawn)	n	40.5	n	x	n	n	n
CC1=NN(Cc2cc(C(C)(C)C)c(O)c(C(C)(C)C)c2)C(=O)C1	n	n	n	x	n	n	x
COc1ccccc1CCN=C(N)NS(=O)(=O)c1ccc(C)c(C)c1	n	n	n	x	n	n	x
COc1ccc(/C=C2\SC(=S)N(CCC(=O)Nc3cccc(O)c3)C2=O)cc1OC	n	n	n	x	n	n	x
O=C(CSc1nnc(-c2cccnc2)n1Cc1ccco1)Nc1cccc(O)c1	n	n	n	x	n	n	x
NC(=O)c1c(NC(=O)c2ccccc2)sc2c1CCC2	n	n	n	x	n	n	x
Cc1ccccc1Nc1nc(-c2sc(NC(=O)c3ccc([N+](=O)[O-])cc3)nc2C)cs1	n	n	n	n	n	n	x
COc1cc2oc(=O)ccc2cc1[C@H](O)[C@@H](O)C(C)(C)O	n	45	n	x	n	x	n
CCOC(=O)C1=C(COC(=O)c2sccc2C)NC(=O)NC1C (stereo not drawn)	n	n	n	x	n	x	x
CN(C(=S)Nc1cccnc1)c1ccc(O)cc1	n	31.1	n	n	n	n	n
S=C(Nc1ccc2nsnc2c1)N1CCCCCC1	n	50	n	n	n	n	n
Cc1ccc(SCc2cc(=O)n(C)[nH]2)cc1	n	24	n	n	n	n	n
Cc1ccc(NC(=O)CCc2nnc3ccc(N4CCC(C)CC4)nn23)nc1	n	n	n	x	n	n	x
COc1ccccc1-c1nc(C(=O)NCC2CCCO2)cc2c1[nH]c1ccccc12 (stereo not drawn)	n	37	n	x	n	n	33
Cc1csc(NC(=O)c2cc(C)on2)n1	n	n	n	x	n	x	x
Cc1nnc(N/N=C/c2ccccc2C(F)(F)F)n1N	n	18	n	x	n	n	n
CCOc1ccc(-c2c(=O)n(OCc3ccccn3)c3ccccc3[n+]2[O-])cc1	n	n	n	n	n	n	x
Cc1cccc(C(=O)O/N=C(\N)Cc2cccc3ccccc23)c1	n	34	n	x	n	n	n
Fc1ccc(C2CC(c3ccco3)=Nc3ccccc3S2)cc1 (stereo not drawn)	n	15.2	n	n	n	n	n
C(=Nc1cccc2c(N=Cc3ccco3)cccc12)c1ccco1	n	62.4	n	n	n	n	n
O=C(c1ccc(Cn2c(=S)[nH]c3ccc(N4CCOCC4)cc3c2=O)cc1)N1CCN(c2ccc(F)cc2)CC1	n	n	n	n	n	n	x
Cc1nnc(NC(=O)C2CCCN(c3ncccn3)C2)s1 (stereo not drawn)	n	n	n	n	n	n	x
Cc1nnc(N/N=C/c2cccc(C(F)(F)F)c2)n1N	n	35	n	x	n	n	n
COC(=O)COc1ccc(S(=O)(=O)NCc2cccnc2)cc1C	n	n	n	n	n	n	x
O=C(CSc1nc(C2CC2)nc2ccccc12)N1CCCCC1	n	n	n	x	n	n	x
CCOc1ccccc1N1CC(C(=O)Nc2cccc(S(=O)(=O)N3CCCCC3)c2)CC1=O (stereo not drawn)	n	n	n	n	n	n	x
CN1c2ccccc2C(C)(C)[C@]12C=Cc1cc(O)ccc1O2	n	n	n	n	n	n	x
